SMILES strings stand for the structures. Some results are limits rather than exact numbers.

One may read the IC50 as the concentration that gives 50% inhibition.

For test [1], the system named is HL-60. Description: Cytotoxicity against human HL60 cells at 10 uM after 72 hrs by MTT assay. The format is functional. The essentials:
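MTT was added for 4 h at 37 °C, followed by extraction buffer (10% SDS, 5% isobutanol, 0.01 M HCl) overnight at 37 °C. Absorbance was read at 570 nm, with etoposide as positive control.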
For orientation: Tetrazolium assays rely on reduction of a dye to a coloured formazan, in cell work by metabolically active cells.

Test [2] relates to HL-60. The test is described as follows: Cytotoxicity against human HL60 cells after 72 hrs by MTT assay. Format: functional, cell-based. Particulars: HL-60, 72 h. Summed up:
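HL-60 human leukemia cells were plated in 96-well plates and exposed in triplicate to graded concentrations for 72 h. MTT was added for 4 h at 37 °C, then extraction buffer (10% SDS, 5% isobutanol, 0.01 M HCl) overnight at 37 °C. Absorbance was read at 570 nm.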

As to `CC(=O)O[C@@H]1[C@H]2C[C@H](OC/C=C/c3ccccc3)[C@]3(C)[C@@H](OC(C)=O)[C@@H](OC(=O)c4ccccc4)C[C@@H](C)[C@@]13OC2(C)C`, the Activity in the test with HL-60 [1] is given as less than 50%.

In turn, `CCCC(=O)O[C@@H]1[C@@H]2[C@@H](OC(C)=O)[C@]3(OC2(C)C)[C@H](C)CC[C@H](OC(=O)c2ccccc2)[C@@]3(C)[C@@H]1OC(=O)c1ccccc1` displayed an IC50 with HL-60 [2] of 5.3 µM.

Turning to `CC(=O)O[C@H]1CC[C@@H](C)[C@]23OC(C)(C)[C@H](C[C@H](OC(=O)c4ccccc4)[C@]12C)[C@H]3O`, in the test with HL-60 [1], the Activity is given as less than 50%.

As to `CC(=O)O[C@H]1C[C@@H]2[C@@H](OC(=O)c3ccccc3)[C@]3(OC2(C)C)[C@H](C)CC[C@H](OC(=O)c2ccccc2)[C@@]13C`, it took 2.8 µM to reach half-maximal inhibition in the test with HL-60 [2] (IC50).

Compound `CC(=O)O[C@H]1C[C@@H](C)[C@@]23C[C@@H](C[C@H](OC(C)=O)[C@]2(C)[C@H]1OC/C=C/c1ccccc1)C(C)(C)O3` showed an IC50 in the test with HL-60 [2] of 3.3 µM.

Take `CC(=O)O[C@@H]1[C@H]2[C@@H](O)[C@@H](OC(=O)c3ccccc3)[C@]3(C)[C@@H](O)CC[C@@H](C)[C@@]13OC2(C)C`: in the test with HL-60 [1], the Activity is less than 50%.

`CC(=O)O[C@@H]1[C@H]2C[C@H](OC/C=C/c3ccccc3)[C@]3(C)[C@@H](OC(C)=O)[C@@H](O)C[C@@H](C)[C@@]13OC2(C)C` had an Activity in the test with HL-60 [1] of less than 50%.

In turn, `CC(=O)O[C@H]1C[C@](C)(O)[C@@]23C[C@@H](C[C@H](OC(=O)/C=C/c4ccccc4)[C@]2(C)[C@H]1OC(C)=O)C(C)(C)O3` came in with an Activity with HL-60 [1] of less than 50%.

Take `CC(=O)O[C@H]1CC[C@@H](CO)[C@]23OC(C)(C)[C@H](C[C@H](OC(=O)c4ccccc4)[C@]12C)[C@H]3OC(=O)c1ccccc1`: the Activity in the test with HL-60 [1] is less than 50%.

As for `C[C@@H]1CC[C@H](OC(=O)c2ccccc2)[C@@]2(C)[C@H](OC(=O)c3ccccc3)[C@H](OC(=O)c3ccccc3)[C@@H]3[C@@H](O)[C@]12OC3(C)C`, the Activity in the test with HL-60 [1] is reported as less than 50%.

For `CC(=O)O[C@@H]1[C@H]2[C@@H](O)[C@@H](OC(=O)c3ccccc3)[C@]3(C)[C@@H](OC/C=C/c4ccccc4)CC[C@@H](C)[C@@]13OC2(C)C`, the IC50 in the test with HL-60 [2] was 8.3 µM. This lies in the single-digit micromolar range.

The compound `CC(=O)O[C@@H]1[C@H]2[C@@H](OC(=O)c3ccccc3)[C@H](OC(=O)c3ccccc3)[C@]3(C)[C@@H](OC(=O)c4ccccc4)CC[C@@H](C)[C@@]13OC2(C)C` came in with an Activity in the test on HL-60 [1] of less than 50%.

In the test with HL-60 [1], `CC(=O)O[C@@H]1[C@@H]2[C@@H](OC(C)=O)[C@]3(OC2(C)C)[C@H](C)CC[C@H](O)[C@@]3(C)[C@@H]1OC(=O)c1ccccc1` registered an Activity of less than 50%.

In turn, `CC(=O)O[C@@H]1[C@@H]2[C@@H](OC(C)=O)[C@]3(OC2(C)C)[C@H](C)CC[C@H](OC(C)=O)[C@@]3(C)[C@H]1OC(=O)c1ccccc1` had an IC50 in the test with HL-60 [2] of 6.8 µM. This lies in the single-digit micromolar range.

Turning to `CC(=O)O[C@@H]1[C@@H]2[C@@H](OC(C)=O)[C@]3(OC2(C)C)[C@H](C)CC[C@H](OC(=O)c2ccccc2)[C@@]3(C)[C@@H]1OC(=O)c1ccccc1`, in the test on HL-60 [1], the Activity is recorded as less than 50%.

(Values after ChEMBL document CHEMBL1157414, “Cytotoxic dihydroagarofuranoid sesquiterpenes from the seeds of Celastrus orbiculatus” (J Nat Prod, 2008).)
